For data set [1], the target named is USP10 (Homo sapiens, UniProt Q14694). As to the kind of experiment: MALDI-TOF DUB assay with diubiquitin as substrate, dose response. The format is biochemical. The settings on record: read-out: USP10 IC50. An outline of the steps:
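Human USP10 was freshly diluted in 40mM Tris–HCl pH 7.6, 5mM DTT, 0.005% BSA and pre-incubated with test compound for 30 min at room temperature. Di-ubiquitin topoisomers (K63, K48, K11, M1) at 1.5 μM were added, incubated 30 min at room temperature, then stopped with TFA at 2% (v/v) final. Cleavage was read by MALDI-TOF.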

The subject of a further data set is wt FLT3. Put plainly: FLT3 protein levels in Ba/F3-wtFLT3 cells. The data set is classed as cell-based, murine.
The subject of the next data set is FLT3-ITD. As to the kind of experiment: FLT3 degradation in FLT3-ITD positive AML lines. To be noted: MOLM13-luc+ and MOLM14, 20 μM. The format is cell-based, human.
Another data set deals with Beclin-1. Put plainly: Beclin-1 and FLT3 protein levels. The format is cell-based.
In data set [2] the test system is FLT3-ITD positive primary AML patient cells and primagraft cells. Put plainly: Ex vivo treatment of AML patient samples and primagrafts. The data set is classed as cell-based, human. The settings on record: 21 hours, 20 μM.
Data set [3] concerns FLT3-ITD+, D835Y+ AML primagraft. Put plainly: AML primagraft study in NSG mice. The data set is classed as in vivo. Summed up: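 Primagraft mice got the test compound at 15 mg/kg IP once daily (n=3) or vehicle (n=3). Dosing began once disease was detectable by flow cytometry and ran for 21 days. Body weight was followed to judge tolerability.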
Data set [4] concerns Ba/F3-FLT3-ITD-luc+ cells. As to the kind of experiment: Non-invasive in vivo bioluminescence model of leukemia.
Data set [5] concerns Ba/F3-FLT3-ITD and Ba/F3-FLT3-D835Y cells. As to the kind of experiment: Proliferation of mutant FLT3-positive Ba/F3 cells. The format is cell-based, murine.
The subject of data set [6] is USP10. Put plainly: Competitive activity-based protein profiling with HA-Ub-VS in cells. To be noted: lysates from live treated cells (Ba/F3-FLT3-ITD, MOLM14). The data set is classed as cell-based.
The mark [7] stands for this setting: 50 mg/kg twice daily IP, 4 days, pilot study.

We go through 2 compounds from paper PMC6314479 (Nature chemical biology, 2017).

By IC50 is commonly meant the concentration needed to halve the response being measured.

Sequence of USP10 (Homo sapiens, UniProt Q14694) (Q14694 whole entry): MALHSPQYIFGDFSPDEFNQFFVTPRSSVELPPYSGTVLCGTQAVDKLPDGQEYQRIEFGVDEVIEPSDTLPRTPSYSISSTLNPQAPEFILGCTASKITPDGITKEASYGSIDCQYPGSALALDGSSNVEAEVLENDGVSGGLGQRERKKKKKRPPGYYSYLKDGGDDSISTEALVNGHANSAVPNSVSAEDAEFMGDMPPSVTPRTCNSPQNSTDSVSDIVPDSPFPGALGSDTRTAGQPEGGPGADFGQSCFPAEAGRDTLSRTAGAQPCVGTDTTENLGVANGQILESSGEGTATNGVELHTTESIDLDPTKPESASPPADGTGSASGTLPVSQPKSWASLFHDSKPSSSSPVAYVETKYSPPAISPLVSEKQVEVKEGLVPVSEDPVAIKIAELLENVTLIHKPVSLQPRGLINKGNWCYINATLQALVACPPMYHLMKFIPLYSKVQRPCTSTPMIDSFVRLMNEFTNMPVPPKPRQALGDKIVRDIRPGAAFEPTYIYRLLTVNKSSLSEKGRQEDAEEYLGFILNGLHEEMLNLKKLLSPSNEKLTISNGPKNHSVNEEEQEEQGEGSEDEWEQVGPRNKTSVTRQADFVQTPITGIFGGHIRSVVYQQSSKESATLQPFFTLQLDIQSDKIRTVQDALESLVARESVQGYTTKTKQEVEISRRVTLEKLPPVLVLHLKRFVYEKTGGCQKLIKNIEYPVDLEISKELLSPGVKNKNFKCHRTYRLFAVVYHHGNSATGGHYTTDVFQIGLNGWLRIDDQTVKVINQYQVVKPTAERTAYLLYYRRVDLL

`CC(=O)c1cc([N+](=O)[O-])c(Sc2ccc(F)cc2F)s1` [P22077]: the IC50 on USP10 [1] is 6 µM. In the data set on wt FLT3, the FLT3 protein levels entry is recorded as “unchanged”. Further, in the data set with FLT3-ITD, the FLT3 degradation entry is on record as “strongly induced FLT3 degradation”. Moreover, the “protein levels of Beclin-1” value in the data set with Beclin-1 (10 μM, MOLM14 cells) is “strongly decreased”. Also, in data set [2], the “FLT3 levels via immunoblotting” value is “strong reduction in FLT3”. Moreover, the “FLT3 signal in mouse bone marrow lysates (immunoblot)” value in [3] (15 mg/kg IP 1X daily, 21 days) is on record as “undetectable”. In data set [3] (15mg/kg, 21 day treatment), the tolerability entry is recorded as “generally well tolerated”. For the same compound, the average weight loss in data set [3] (15mg/kg, 21 days, same for vehicle-treated) fell in the range of 2 to 3 g. For the same compound, in data set [4] (50 mg/kg IP twice daily or oral gavage once daily, 4–6 days of treatment), the “leukemia burden compared to vehicle (in vivo bioluminescence)” value is “statistically significant decrease”. In data set [4] (setting [7]), the “lower percentage of FLT3 expression in bone marrow vs vehicle (flow cytometry)” value is “approximately 2 fold” and the “reduction in luciferase-positive signal in bone marrow vs vehicle” value is “approximately 2 fold”. Also, the “difference in weight vs vehicle-treated mice” value in data set [4] (treated for up to 11 days) is on record as “no significant difference”.
For the compound HBX19818, the IC50 on USP10 [1] was found to be 14 µM. For the same compound, the “EC50 for inhibition of proliferation” value in data set [5] is given as “single digit micromolar range”. Further, the FLT3 protein levels entry with wt FLT3 is recorded as “unchanged”. Further, in the data set on FLT3-ITD, the FLT3 degradation entry was “strongly induced FLT3 degradation”. The “protein levels of Beclin-1 and FLT3” value in the data set on Beclin-1 (20 μM, Ba/F3-FLT3-ITD and MOLM14 cells) is given as “strongly decreased”. In the data set on USP10 [6], the “inhibitor concentration blocking USP10 labeling by HA-Ub-VS” value was “low micromolar range”. Besides, the “FLT3 levels via immunoblotting” value in data set [2] is “strong reduction in FLT3”.
